Measured values reported in ChEMBL document CHEMBL4428120, “In silico and in vitro methods to identify ebola virus VP35-dsRNA inhibitors” (Bioorg Med Chem, 2016).
Active and inactive are the calls of the source. No cut-off for these calls is given here.

Legend:
Ebolavirus [1] = experiment: Inhibition of fluorescent dsRNA probe binding to N-terminal His-tagged recombinant Ebola virus VP35 interferon inhibitory domain assessed as normalized intensity for DNA binding at 200 uM pre-incubated for 5 mins before dsRNA addition and measured after 5 mins by ethidium bromide displacement based EMSA method relative to control; design: scale not given: the % may be the effect or the level left
DNA = experiment: Binding affinity to DNA (unknown origin) assessed as inhibition of fluorescent dsRNA probe binding to DNA at 200 uM at 200 uM pre-incubated for 5 mins before dsRNA addition and measured after 5 mins by ethidium bromide displacement based EMSA method relative to control; assay type: nucleic-acid assay
RNA = experiment: Binding affinity to RNA (unknown origin) assessed as inhibition of fluorescent dsRNA probe binding to DNA at 200 uM at 200 uM pre-incubated for 5 mins before dsRNA addition and measured after 5 mins by ethidium bromide displacement based EMSA method relative to control; assay type: nucleic-acid assay
Ebolavirus [2] = experiment: Inhibition of fluorescent dsRNA probe binding to N-terminal His-tagged recombinant Ebola virus VP35 interferon inhibitory domain at 200 uM pre-incubated for 5 mins before dsRNA addition and measured after 5 mins by ethidium bromide displacement based EMSA method relative to control
Outline: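 Recombinant VP35 IID was expressed in E. coli BL-21 and purified on Ni-NTA. It was 400 nM before probe addition, in 10 mM Tris-HCl pH 7.5, 10 mM NaCl, 10% glycerol, with 200 μM compound for 5 min. An equal volume of 60 nM Cy5.5-labelled 10-bp dsRNA was added, then 5 min at room temperature and then on ice. Run on 1% agarose in chilled TAE; infrared scan.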

[3] = (§1) Inhibition of fluorescent dsRNA probe binding to N-terminal His-tagged recombinant Ebola virus VP35 interferon inhibitory domain pre-incubated for 5 mins before dsRNA addition and measured after 5 mins by ethidium bromide displacement based EMSA method relative to control; design: species or system Ebolavirus
Outline: (§2)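 EMSA: Ni-NTA-purified recombinant VP35 IID was 400 nM before probe addition, in Tris-HCl pH 7.5/NaCl/10% glycerol buffer. Compound was diluted twofold serially from 200 μM and incubated 5 min. An equal volume of 60 nM Cy5.5-dsRNA probe was added, then 5 min at room temperature and then on ice. Agarose gel, infrared scan; IC50 taken from the dose-response.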

Ebolavirus [4] = experiment: as §1; outline: as §2

SMILES | Activity (Ebolavirus [1]) | Activity (DNA) | Activity (RNA) | inhibition (Ebolavirus [2]) | IC50 [3] | inhibition (Ebolavirus [4])
Nc1nnc2nc(CC(=O)c3cccc([N+](=O)[O-])c3)c(CC(=O)c3cccc([N+](=O)[O-])c3)nn12 | 60.7 to 88.8% | inactive | inactive | – | – | –
O=C(OCCCCOC(=O)N1C(=O)c2ccccc2C1=O)N1C(=O)c2ccccc2C1=O | 46.8 to 78.5% | Active | Active | > 50% | – | –
Cc1nc(-n2nc(-c3ccccc3)cc2-c2ccccc2)sc1C(=O)/C=C/c1ccc([N+](=O)[O-])cc1 | 76.3% | inactive | inactive | – | – | –
CN1CCN(CCSC(=O)C(Cl)(c2ccccc2)C2CCCC2)CC1 (stereo not drawn) | 72.3 to 91.8% | inactive | inactive | > 50% | – | –
NC(=O)NC(NC(=O)NC(NC(N)=O)c1ccco1)c1ccco1 (stereo not drawn) | 98.1 to 116% | inactive | inactive | > 50% | 4 µM | –
CCOC(=O)NC(NC(=O)OCC)c1ccc(C(NC(=O)OCC)NC(=O)OCC)cc1 | 79.6 to 108% | inactive | inactive | > 50% | – | –
CNCc1ccco1 | 110 to 117% | inactive | inactive | inactive | – | –
CCOc1ccccc1C(SCC(=O)O)SCC(=O)O | 92 to 107% | inactive | inactive | > 50% | – | –
COC1=C/C(=C/C=C(\NNC(=S)NN)c2sc(NNC(C)=O)nc2C)C=CC1=O | 81.5% | inactive | inactive | – | 20 µM | Dose-dependent effect
CCC(=O)NNC(/C=C/c1cccc(O)c1)=C1/S/C(=N\c2ccc(C)cc2[N+](=O)[O-])N=C1C | 73.8 to 92.7% | inactive | inactive | – | – | –
c1coc(CNCNCc2ccco2)c1 | 45 to 98.4% | inactive | inactive | inactive | – | –
